Results: the RNAGym collection of RNA variant scans (doi:10.1126/science.aae0568)
Variants at the floor of the assay were thinned out.

B1: tRNA (parent)
chain: GUUCCGUUGGCGUAAUGGUAACGCGUCUCCCUCCUAAGGAGAAGACUGCGGGUUCGAGUCCCGUACGGAACG

Variants of: B1
Experiment: yeast fitness relative to wild type (ratio to wild type); higher = fitter; tRNA-Arg(CCU), competitive growth, 37 C, YPD
Summary of the method: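 For this measurement, the tRNA-Arg(CCU) gene was varied by chemical synthesis at a 3% per-site mutation rate across 69 sites, and each variant was placed at the native genomic locus in Saccharomyces cerevisiae. The pooled strains went through a 24-hour competition in YPD at 37°C in six parallel replicates, with amplicons from start and end populations read by 100-nucleotide paired-end sequencing. Darwinian fitness relative to wild type followed from the change in each genotype's frequency. Genotypes needed ≥ 100 starting reads, and estimates < 0.5 were set to 0.5.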

Q: Which yeast fitness does the source give for C4G C11A U32A U35A C49U U59G G67U here?
A: The yeast fitness was no more than 0.5.

Q: Which yeast fitness does the source give for C4G A42U G68C here?
A: Its yeast fitness is no more than 0.5.

Q: For C4A U28A C30A C49G A70C, which yeast fitness is on record?
A: The yeast fitness was no more than 0.5.

Q: With C4A U26G C66U as the variant, how does the yeast fitness read?
A: Its yeast fitness is no more than 0.5.

Q: With C4G C5G U8C G23C C29U A45U G68A as the variant, how does the yeast fitness read?
A: Its yeast fitness is 0.59.

Q: For C4G A36G G48A, which yeast fitness is on record?
A: Its yeast fitness is 0.533.

Q: For C4G A37C G38A G63A, which yeast fitness is on record?
A: Its yeast fitness is no more than 0.5.

Q: With C4G A14C U47C as the variant, how does the yeast fitness read?
A: The yeast fitness was no more than 0.5.

Q: For C4G C5G C30U C31U A37G G50C A57U, which yeast fitness is on record?
A: The yeast fitness was no more than 0.5.

Q: For C4G C24G C33G G63A, which yeast fitness is on record?
A: The yeast fitness was 0.554.

Q: For C4G A40U A45U G67A, which yeast fitness is on record?
A: Its yeast fitness is no more than 0.5.

Q: For C4G A15C G50C U54C, which yeast fitness is on record?
A: The yeast fitness was no more than 0.5.

Q: Which yeast fitness does the source give for C4G A21C C30A G51A here?
A: The yeast fitness was 0.747.

Q: For C4G A70C, which yeast fitness is on record?
A: The yeast fitness was 1.08.

Q: With C4G A70G as the variant, how does the yeast fitness read?
A: Its yeast fitness is 0.909.

Q: Which yeast fitness does the source give for C4G A70U here?
A: The yeast fitness was 0.806.

Q: Which yeast fitness does the source give for C4G A43G here?
A: Its yeast fitness is 0.729.

Q: Which yeast fitness does the source give for C4G A43U here?
A: The yeast fitness was 0.856.

Q: With C4A U13G A45U U47A as the variant, how does the yeast fitness read?
A: Its yeast fitness is 0.616.

Q: Which yeast fitness does the source give for C4G C24A here?
A: The yeast fitness was 0.634.

Q: With C4A U16C G17A C62A as the variant, how does the yeast fitness read?
A: The yeast fitness was no more than 0.5.

Q: For C4G A15G G23A C34G G67U, which yeast fitness is on record?
A: The yeast fitness was no more than 0.5.

Q: With C4G C11G A36G C55U C61A as the variant, how does the yeast fitness read?
A: Its yeast fitness is 0.52.

Q: With C4G C5U A42G A45U C66U as the variant, how does the yeast fitness read?
A: The yeast fitness was no more than 0.5.

Q: With C4A U16G G52C U64A as the variant, how does the yeast fitness read?
A: Its yeast fitness is no more than 0.5.

Q: With C4G A21C C49A A65G as the variant, how does the yeast fitness read?
A: Its yeast fitness is no more than 0.5.

Q: With C4G A45U A70C as the variant, how does the yeast fitness read?
A: Its yeast fitness is 0.808.

Q: With C4G A20U C60G C62G as the variant, how does the yeast fitness read?
A: Its yeast fitness is 0.584.

Q: Which yeast fitness does the source give for C4G C22U G50C here?
A: Its yeast fitness is no more than 0.5.

Q: With C4G A20U A57U C62U as the variant, how does the yeast fitness read?
A: The yeast fitness was no more than 0.5.

Q: For C4G A14U C30U G48C, which yeast fitness is on record?
A: Its yeast fitness is no more than 0.5.

Q: With C4G A14G A37U G38A A70U as the variant, how does the yeast fitness read?
A: The yeast fitness was 0.628.

Q: With C4G A21C C22U C61U as the variant, how does the yeast fitness read?
A: Its yeast fitness is no more than 0.5.

Q: With C4G C11U A14G C55G G68C as the variant, how does the yeast fitness read?
A: Its yeast fitness is no more than 0.5.

Q: Which yeast fitness does the source give for C4G A45C A69U here?
A: Its yeast fitness is 0.789.

Q: With C4G A40C C49G C55G A69U as the variant, how does the yeast fitness read?
A: The yeast fitness was no more than 0.5.

Q: For C4G C11G C29A C30U, which yeast fitness is on record?
A: Its yeast fitness is no more than 0.5.

Q: With C4G C11U A14G as the variant, how does the yeast fitness read?
A: The yeast fitness was 0.556.

Q: Which yeast fitness does the source give for C4G A15G G23A C34G here?
A: Its yeast fitness is 0.538.

Q: Which yeast fitness does the source give for C4G A20C U26G C33U G44C U59A G67A here?
A: The yeast fitness was no more than 0.5.

Q: Which yeast fitness does the source give for C4G A40U C46U G67U here?
A: The yeast fitness was 0.602.

Q: Which yeast fitness does the source give for C4G A20U C29G C31A G38A here?
A: Its yeast fitness is no more than 0.5.

Q: For C4G A14U C34U, which yeast fitness is on record?
A: The yeast fitness was 0.591.

Q: Which yeast fitness does the source give for C4A U59A here?
A: The yeast fitness was 0.664.

Q: Which yeast fitness does the source give for C4A U59C here?
A: Its yeast fitness is 0.944.

Q: For C4G C22U C34G A36U, which yeast fitness is on record?
A: Its yeast fitness is no more than 0.5.

Q: With C4G A40U A42C A57G C62G as the variant, how does the yeast fitness read?
A: Its yeast fitness is no more than 0.5.

Q: For C4G A69U, which yeast fitness is on record?
A: Its yeast fitness is 0.775.

Q: Which yeast fitness does the source give for C4G A14C A20C A40G G44C U53C C55A A65U here?
A: The yeast fitness was no more than 0.5.

Q: With C4A U35C C66A as the variant, how does the yeast fitness read?
A: Its yeast fitness is no more than 0.5.

Q: For C4A U32C A43C, which yeast fitness is on record?
A: Its yeast fitness is 0.57.

Q: Which yeast fitness does the source give for C4G A20C C30A C31G C34A A37G C49A A57C G63A here?
A: Its yeast fitness is no more than 0.5.

Q: For C4G C5G U26C A43G, which yeast fitness is on record?
A: The yeast fitness was no more than 0.5.

Q: Which yeast fitness does the source give for C4G A36U U53A G68A A69G here?
A: Its yeast fitness is no more than 0.5.

Q: With C4A U16G C24U G48A as the variant, how does the yeast fitness read?
A: The yeast fitness was 0.643.

Q: For C4G A14C C31U U35A U47G, which yeast fitness is on record?
A: Its yeast fitness is no more than 0.5.

Q: With C4G C11U A14G C46G C55G C61G as the variant, how does the yeast fitness read?
A: Its yeast fitness is no more than 0.5.

Q: Which yeast fitness does the source give for C4G C24G U26G G39C C49G A65G here?
A: Its yeast fitness is no more than 0.5.

Q: Which yeast fitness does the source give for C4G C11U A14U C30G here?
A: Its yeast fitness is no more than 0.5.

Q: With C4G A20U G67A as the variant, how does the yeast fitness read?
A: Its yeast fitness is no more than 0.5.

Q: With C4G A45U C49U as the variant, how does the yeast fitness read?
A: Its yeast fitness is 0.502.

Q: With C4G C5U U13A A42U C61U as the variant, how does the yeast fitness read?
A: The yeast fitness was no more than 0.5.

Q: Which yeast fitness does the source give for C4G A40C here?
A: Its yeast fitness is 0.811.

Q: Which yeast fitness does the source give for C4G C22U C34G A36U C61U here?
A: Its yeast fitness is no more than 0.5.

Q: With C4G C11G C29A A40G as the variant, how does the yeast fitness read?
A: The yeast fitness was no more than 0.5.

Q: With C4G A20U A43C G50A as the variant, how does the yeast fitness read?
A: Its yeast fitness is no more than 0.5.

Q: For C4A U26G G44C G58A U59C G68C, which yeast fitness is on record?
A: Its yeast fitness is no more than 0.5.

Q: For C4G C5U G44C G63A G67U, which yeast fitness is on record?
A: Its yeast fitness is no more than 0.5.

Q: Which yeast fitness does the source give for C4G A43G G51C here?
A: Its yeast fitness is no more than 0.5.

Q: Which yeast fitness does the source give for C4G A20U C31G A65U here?
A: Its yeast fitness is no more than 0.5.

Q: With C4G A14G A37U G38A G63C as the variant, how does the yeast fitness read?
A: Its yeast fitness is no more than 0.5.

Q: Which yeast fitness does the source give for C4A U47A C61U here?
A: The yeast fitness was 0.545.

Q: For C4G A15U U54G C55U, which yeast fitness is on record?
A: Its yeast fitness is 0.51.

Q: For C4G C11G C46U U59C C62G A65U, which yeast fitness is on record?
A: The yeast fitness was no more than 0.5.

Q: Which yeast fitness does the source give for C4G A15U G18C G23C C24G G56C here?
A: Its yeast fitness is no more than 0.5.

Q: Which yeast fitness does the source give for C4G A14C G25C U54A C66G here?
A: Its yeast fitness is no more than 0.5.

Q: Which yeast fitness does the source give for C4G A36U C62G here?
A: Its yeast fitness is 0.54.

Q: With C4G A21U C49U G56C as the variant, how does the yeast fitness read?
A: Its yeast fitness is no more than 0.5.

Q: With C4G A15G A37U A40C G48A G50C as the variant, how does the yeast fitness read?
A: The yeast fitness was 0.515.

Q: Which yeast fitness does the source give for C4G C5U G25C G68A here?
A: The yeast fitness was no more than 0.5.

Q: With C4G A20U C61G as the variant, how does the yeast fitness read?
A: Its yeast fitness is no more than 0.5.

Q: With C4A U35C G48C C55U G56A C62U as the variant, how does the yeast fitness read?
A: The yeast fitness was no more than 0.5.

Q: With C4A U32A as the variant, how does the yeast fitness read?
A: The yeast fitness was 0.876.
